Published values pooled from the literature.
Effect on: cell growth or viability

NNc1nc2c(Cl)cc(Cl)cc2c(=O)n1-c1ccc(F)cc1  IC50 (SW480; MTT; 48 h): 52000 nM
Cc1n[nH]c2ccc3nc(-c4ccc(C(=O)NCCN(C)C)cc4)c4c(c3c12)CCCC4  GI50 (Kasumi 1; 72 h): 148 nM
COc1cccc2c1C(=O)c1c(O)c3c(c(O)c1C2=O)C[C@@](O)(C(=O)CO)C[C@@H]3O[C@H]1C[C@H](N)[C@H](O)[C@H](C)O1  IC50 (SW480; MTT; 72 h): 90 nM
CCN(CC)c1ccc(C=NNC(=O)CSc2nc3ccccc3c(=O)n2Cc2ccc(S(N)(=O)=O)cc2)c(O)c1  GI50 (NCI/ADR-RES; SRB): > 100000 nM
C[C@H](Nc1ccc2c(c1)OCCn1cc(N3C(=O)OC[C@H]3C(F)F)nc1-2)C(N)=O  EC50 (HGC-27; ATP luminescence; 5 days): 120 nM
Cc1n[nH]c2ccc3nc(-c4ccc(C(=O)NCCN(C)C)cc4F)c4c(c3c12)CCCCC4  GI50 (Kasumi 1; 72 h): 397 nM
Cc1nc(NC(=O)N2CCC[C@H]2C(N)=O)sc1-c1ccnc(C(C)(C)C(F)(F)F)c1  EC50 (HGC-27; ATP luminescence; 5 days): 20100 nM
C=C1CC[C@@H]2[C@](C)(CO)[C@H](O)CC[C@@]2(C)[C@@H]1C/C=C1/C(=O)OC[C@H]1O  IC50 (SW480; MTT; 72 h): 4170 nM
Cc1nc(Nc2ncc(C(=O)Nc3c(C)cccc3Cl)s2)cc(N2CC[C@H](O)C2)n1  inhibition (Toledo; ATP luminescence; 10 µM, 72 h): 50%
